Values after ≈ are worked out from the molar mass of the structure shown. Active and inactive are the calls of the source.
Legend:
Streptococcus pyogenes [1] = assay: Antibacterial efficacy against Streptococcus pyogenes C203 infected orally dosed CD1 mouse model; type: functional; conditions: C203, po
Procedure, shortened: (§1)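 Sepsis model in female CD1 mice (6–8 weeks, 18–22 g). Lethal i.p. challenge (0.5 ml) at ≥100 median lethal doses. Streptococci were given in Todd-Hewitt broth; other organisms were given with 20% hog gastric mucin. A single oral gavage dose (0.5 ml, in 0.5% methylcellulose) was given at the time of challenge. The PD50 (mg/kg) was calculated by probit analysis.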

Streptococcus pneumoniae [2] = assay: Bactericidal activity against Streptococcus pneumoniae SV1 at 2 ug/ml by time-kill study; type: functional, organism-based
Procedure, shortened: (§2)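 Time-kill in 10 ml of cation-adjusted Mueller-Hinton broth with 3% lysed horse blood, without agitation. Multiples of MIC tested. Samples taken at 0, 2, 4, 6 and 24 h and plated on tryptic soy agar with 5% sheep blood after ≥250-fold dilution, detection limit 10 CFU/ml. Counts read after 24 h at 35°C. Bactericidal defined as a ≥3 log10 drop from the starting inoculum within 24 h.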

Enterococcus faecalis = assay: Antibacterial efficacy against Enterococcus faecalis MGH2 infected orally dosed CD1 mouse model; type: functional; procedure, shortened: as §1
Streptococcus pneumoniae [3] = assay: Bactericidal activity against Streptococcus pneumoniae SV1 at 0.008 ug/ml by time-kill study; type: functional, organism-based; procedure, shortened: as §2
Streptococcus pneumoniae [4] = assay: Antibacterial efficacy against Streptococcus pneumoniae SVI infected orally dosed CD1 mouse model; type: functional; conditions: po; procedure, shortened: as §1
Staphylococcus aureus [5] = assay: Antibacterial efficacy against methicillin-resistant Staphylococcus aureus SA1417 infected orally dosed CD1 mouse model; type: functional; procedure, shortened: as §1
Staphylococcus aureus [6] = assay: Antibacterial efficacy against ciprofloxacin and methicillin-resistant Staphylococcus aureus SA2017 infected orally dosed CD1 mouse model; type: functional; procedure, shortened: as §1
Staphylococcus aureus [7] = assay: Antibacterial efficacy against methicillin-susceptible Staphylococcus aureus UC76 infected orally dosed CD1 mouse model; type: functional; conditions: UC76, po; procedure, shortened: as §1
Streptococcus pyogenes [8] = assay: Bactericidal activity against Streptococcus pyogenes C203 at 2 ug/ml by time-kill study; type: functional, organism-based; procedure, shortened: as §2
Streptococcus pyogenes [9] = assay: Bactericidal activity against Streptococcus pyogenes C203 at 0.008 ug/ml by time-kill study; type: functional, organism-based; procedure, shortened: as §2

Structure (SMILES): O=C(O)c1cn(C2CC2)c2cc(N3CCNCC3)c(F)cc2c1=O [CIPROFLOXACIN]
- MIC (Streptococcus pyogenes [1]): 0.5 µg/mL (≈ 1.51 µM)
- ED50 (Streptococcus pyogenes [1]; read-out: PD50): > 100 mg/kg
- Activity (Streptococcus pneumoniae [2]): Active
- MIC (Enterococcus faecalis): 0.5 µg/mL (≈ 1.51 µM)
- Activity (Streptococcus pneumoniae [3]): Active
- MIC (Streptococcus pneumoniae [4]): 2 µg/mL (≈ 6.04 µM)
- ED50 (Streptococcus pneumoniae [4]; read-out: PD50): > 100 mg/kg
- MIC (Staphylococcus aureus [5]): 0.5 µg/mL (≈ 1.51 µM)
- ED50 (Staphylococcus aureus [5]; read-out: PD50): 18 mg/kg
- MIC (Staphylococcus aureus [6]): > 64 µg/mL
- ED50 (Staphylococcus aureus [6]; read-out: PD50): > 100 mg/kg
- MIC (Staphylococcus aureus [7]): 0.06 µg/mL (≈ 0.181 µM)
- ED50 (Staphylococcus aureus [7]; read-out: PD50): 9.1 mg/kg
- Activity (Streptococcus pyogenes [8]): Active
- Activity (Streptococcus pyogenes [9]): Active
